KCNK3 inh: human KCNK3 channel inhibition, primary screen. CHO-KCNK3 thallium flux, FluxOR fluorescence; active compounds read low. O14649. 0.84% of 340,000 active. B-score at 10 µM;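 active = B-score under library mean minus 4 SD, starting fluorescence ratio at most library mean plus 5 SD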;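 also: more negative B-score means stronger inhibition of thallium flux through KCNK3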
Cl transport mod: KCC2 (human) Cl- transport modulation. KCC2 cells, thallium flux FluoZin-2 fluorescence. B-score of Tl+ flux slope (higher = more flux/activation; lower = inhibition) at 10 µM. AID 1456. Q9H2X9. 2.2% of 190,000 active;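 active = thallium flux slope and its plate-corrected score both differing from the plate sample mean at a set confidence after two filtering rounds, in either direction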;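 also: slope of fluorescence scaled to starting intensity during 10 to 20 s after thallium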
KCNQ1 inh: inhibitors of human KCNQ1 potassium channel; P51787; 1.3% of 310,000 active; AID 2642; CHO-K1 KCNQ1, FluxOR thallium flux fluorescence; active compounds read high; B-score at 10 µM;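 active = compounds whose thallium flux B-score, printed positive for inhibition, exceeds three library SD while starting fluorescence stays within three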;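 also: channel opened by potassium depolarization with thallium stimulus after 20 min compound exposure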
Target sequence (P51787 whole entry, looked up): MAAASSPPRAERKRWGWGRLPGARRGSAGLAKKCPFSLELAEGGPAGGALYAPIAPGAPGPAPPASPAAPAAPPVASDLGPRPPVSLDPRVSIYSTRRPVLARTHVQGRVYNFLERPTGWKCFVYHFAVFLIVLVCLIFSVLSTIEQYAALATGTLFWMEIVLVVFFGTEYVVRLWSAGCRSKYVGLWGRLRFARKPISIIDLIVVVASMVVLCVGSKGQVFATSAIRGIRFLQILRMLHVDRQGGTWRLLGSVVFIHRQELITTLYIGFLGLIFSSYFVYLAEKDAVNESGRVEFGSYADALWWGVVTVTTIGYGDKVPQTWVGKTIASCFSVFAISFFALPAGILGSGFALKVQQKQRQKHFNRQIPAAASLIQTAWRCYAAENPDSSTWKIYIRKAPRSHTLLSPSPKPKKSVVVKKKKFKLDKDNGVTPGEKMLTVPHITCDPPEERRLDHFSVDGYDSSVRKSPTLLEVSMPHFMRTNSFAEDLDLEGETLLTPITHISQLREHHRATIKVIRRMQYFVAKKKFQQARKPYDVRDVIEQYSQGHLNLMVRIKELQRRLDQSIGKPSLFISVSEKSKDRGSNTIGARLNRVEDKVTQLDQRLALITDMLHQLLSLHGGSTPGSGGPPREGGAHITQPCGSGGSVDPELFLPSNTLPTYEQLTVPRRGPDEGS
hERG rescue: hERG (human) protection from proarrhythmic block; activation (rescue from dofetilide block), less the hit threshold, % at 10 µM; 0.51% of 310,000 active; Q12809; CHO-hERG, FluxOR thallium flux, dofetilide IC70 present;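 active = activation above the mean of controls blocked by dofetilide plus 5 SD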;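 also: thallium influx through hERG after potassium depolarization seen as dye fluorescence rise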
KCNQ1 act: potentiates or activates the human KCNQ1 potassium channel | CHO-K1 KCNQ1, thallium flux FluxOR fluorescence; active compounds read high | 0.35% of 310,000 active | AID 2648 | B-score at 10 µM;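 active = fluorescence ratio B-score, a plate-corrected score, at least three library SD, with initial intensity B-score within 5 SD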
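assay system = CHO-K1 cells stably expressing KCNQ1 | medium = assay buffer, equal DMSO in all wells | timing = 37 °C overnight plating, 90-min dark dye load, 20-min compound pretreatment | measured by = kinetic FluxOR thallium fluorescence, 10-s 1-Hz baseline, 110-s post-stimulus read | measure = fluorescence change relative to baseline, converted to B score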
KCNK9 block: blocks the human KCNK9 two-pore domain potassium channel. Q9NPC2. HEK293 KCNK9, FluxOR thallium flux fluorescence; active compounds read low. B-score at 10 µM. 1.2% of 310,000 active. AID 488922;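 active = ratio B-score over 3 SD below the library mean, with starting fluorescence within 5 SD of its mean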;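 also: negative B-score means less thallium flux so channel inhibition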
KCNQ1 block val: human KCNQ1 channel inhibition, validation assay. shares compounds with KCNQ1 inh. 93% of 1,600 active. AID 588353. inhibition, % at 10 µM. KCNQ1 cell line, FluxOR thallium flux fluorescence;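 active = primary screen active, with duplicate mean exceeding buffer control mean plus 3 SD of buffer wells, cut at about 28% in these data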
CHO KCNQ1 ctr: activity in parental CHO cells lacking KCNQ1; 21% of 1,600 active; fluorescence ratio (Tl flux) at 10 µM; shares compounds with KCNQ1 inh; AID 588366; parental CHO-K1, FluxOR thallium flux fluorescence ratio; active compounds read low; zero means no signal rise above baseline;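 active = mean of duplicate thallium-flux fluorescence ratios in parental host cells more than 5 SD below the buffer control mean, cut at about 0.38 in these data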;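 also: ratio is peak minus minimum fluorescence divided by baseline fluorescence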
KCNQ1 ephys val: blocks human KCNQ1 current in automated patch clamp. calls only at 10 µM. 20% of 490 active. AID 624120. KCNQ1-CHO cells. shares compounds with KCNQ1 inh;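 active = KCNQ1 current drop exceeding 3 SD of negative control wells, seen in both duplicate runs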;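 also: steady state current during a 2 s step from -80 to +40 mV; negative values mean current inhibition and positive values mean potentiation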
KCNQ2 spec: selectivity of KCNQ1 inhibitors: inhibition of rat KCNQ2 channel. shares compounds with KCNQ1 inh. KCNQ2 cells, FluxOR thallium flux fluorescence. inhibition, % at 10 µM. 71% of 1,600 active. AID 651746;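 active = mean percent inhibition of the KCNQ2 thallium signal more than 5 SD above the buffer-only control wells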;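 also: KCNQ2 expressed in CHO cells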
KCNQ1 KCNE1 spec: KCNQ1 inhibitor that also blocks human KCNQ1/KCNE1 channel | shares compounds with KCNQ1 inh | KCNQ1/KCNE1 cells, FluxOR thallium flux fluorescence | inhibition, % at 10 µM | 77% of 1,600 active | AID 652147;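 active = mean percent inhibition of duplicate wells above the buffer-only control mean plus 3 SD of those controls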
Large screens that a line does not name were inactive (follow-up assays come after a bar, where shown). Most compounds without a hit are left out; they make up all but 4.1% or so of the library.

COC(=O)c1cccc(NC(=S)Nc2ccc(Cl)c(Cl)c2)c1	KCNQ1 inh 8 | KCNQ1 block val 168 | CHO KCNQ1 ctr inactive | KCNQ1 ephys val inactive | KCNQ2 spec inactive | KCNQ1 KCNE1 spec inactive
CN1c2ccccc2C(C)(C)C12C=Cc1cc(O)ccc1O2 (stereo not drawn)	KCNQ1 inh 9 (no result: Cl transport mod) | KCNQ1 block val 132 | CHO KCNQ1 ctr 0.36 | KCNQ2 spec 128% | KCNQ1 KCNE1 spec 168%
O=C1c2cccc3c(O)ccc(c23)C(=O)N1Cc1ccco1	KCNQ1 inh 22 | KCNQ1 block val active | CHO KCNQ1 ctr 0.011 | KCNQ2 spec inactive | KCNQ1 KCNE1 spec inactive
COc1ccc(C(=O)C2CCCN(Cc3cccn3-c3ccc(Cl)cn3)C2)c(OC)c1 (stereo not drawn)	KCNQ1 inh 11 | KCNQ1 block val 82 | CHO KCNQ1 ctr inactive | KCNQ2 spec 85% | KCNQ1 KCNE1 spec inactive
N=c1c(C(=O)NCC2CCCO2)cc2c(=O)n3ccccc3nc2n1Cc1ccccc1Cl (stereo not drawn)	none (no result: Cl transport mod)
Oc1c(C=Nc2cccc3cccnc23)sc2ccccc12	KCNQ1 inh 10, KCNK9 block -8.1 (no result: KCNK3 inh) | KCNQ1 block val 88 | CHO KCNQ1 ctr 0.36 | KCNQ2 spec inactive | KCNQ1 KCNE1 spec 134%
COC(=O)c1cc(NC(=O)Nc2cccc(Cl)c2)ccc1Cl	KCNQ1 inh 6 (no result: Cl transport mod) | KCNQ1 block val 62 | CHO KCNQ1 ctr inactive | KCNQ2 spec inactive | KCNQ1 KCNE1 spec inactive
CN(C(=O)/C=C/c1ccc(F)cc1)C1CCCCC1	none (no result: Cl transport mod)
CC1(C)Cc2c(cnn2-c2ccc(F)cc2)C(NC(=O)C2CCC2)C1 (stereo not drawn)	KCNQ1 inh 8 (no result: Cl transport mod) | KCNQ1 block val 103 | CHO KCNQ1 ctr inactive | KCNQ1 ephys val active | KCNQ2 spec 70% | KCNQ1 KCNE1 spec 112%
CCN(CC)CCC=C(c1cccs1)c1cccs1	none (no result: Cl transport mod, KCNQ1 inh, hERG rescue, KCNQ1 act, KCNK9 block)
COc1ccc(NC(=S)Nc2cccc(Cl)c2)cc1OC	KCNQ1 inh 13 | KCNQ1 block val 32 | CHO KCNQ1 ctr inactive | KCNQ2 spec inactive | KCNQ1 KCNE1 spec inactive
Cc1ccc(Cn2nnc3c(=O)[nH]c(C4CCN(S(=O)(=O)c5cc(C)ccc5C)CC4)nc32)cc1	none
CCc1ccc(C(O)(C(C)C)C(CN2CCOCC2)c2ccccc2)cc1 (stereo not drawn)	KCNQ1 inh 6 (no result: Cl transport mod) | KCNQ1 block val 65 | CHO KCNQ1 ctr inactive | KCNQ2 spec inactive | KCNQ1 KCNE1 spec 80%
CN(Cc1ccc(Cl)cc1Cl)C(=O)c1cccc(S(=O)(=O)N2CCN(c3ccccc3)CC2)c1	KCNQ1 inh 6 (no result: Cl transport mod) | KCNQ1 block val 92 | CHO KCNQ1 ctr inactive | KCNQ1 ephys val inactive | KCNQ2 spec 90% | KCNQ1 KCNE1 spec 68%
Cc1ccc(C(=O)NCC2CCCN2S(=O)(=O)c2ccc(C)cc2)cc1 (stereo not drawn)	none (no result: Cl transport mod)
CCOC(=O)c1sc(NC(=O)CSc2ncn(-c3ccccc3)n2)nc1C	KCNQ1 inh 16 | KCNQ1 block val 26 | CHO KCNQ1 ctr inactive | KCNQ2 spec inactive | KCNQ1 KCNE1 spec inactive
COc1ccccc1NC(=O)c1ccc(S(=O)(=O)N(C)c2ccccc2)cc1	none (no result: Cl transport mod, KCNQ1 inh, hERG rescue, KCNQ1 act, KCNK9 block)
O=C(NC1CC1)c1sc2ccccc2c1Cl	none (no result: Cl transport mod)
COC(=O)C1CCN(C(=O)COC(=O)c2cccc(NS(=O)(=O)c3ccccc3)c2)CC1	none (no result: Cl transport mod)
N#Cc1cc2c(nc1SCC1COc3ccccc3O1)CCC2 (stereo not drawn)	KCNQ1 inh 8 | KCNQ1 block val 106 | CHO KCNQ1 ctr inactive | KCNQ2 spec 99% | KCNQ1 KCNE1 spec 124%
O=C(c1cc(COc2cccc(C(F)(F)F)c2)on1)N1CCC(Oc2cccnc2)CC1	KCNQ1 inh 8 (no result: Cl transport mod) | KCNQ1 block val 132 | CHO KCNQ1 ctr inactive | KCNQ1 ephys val inactive | KCNQ2 spec 96% | KCNQ1 KCNE1 spec 85%
Cc1cc(O)c(CN2CCN(S(=O)(=O)c3cccs3)CC2)cc1C(C)C	none (no result: Cl transport mod, KCNQ1 inh, hERG rescue, KCNQ1 act, KCNK9 block)
O=C(Nc1ccc(Br)cc1)c1ccc(F)c(S(=O)(=O)NCc2cccs2)c1	KCNQ1 inh 7 | KCNQ1 block val 140 | CHO KCNQ1 ctr inactive | KCNQ2 spec 92% | KCNQ1 KCNE1 spec 130%
O=C(Nc1ccc(F)cc1)c1cc(S(=O)(=O)Nc2ccc(F)cc2)cs1	KCNQ1 inh 7 | KCNQ1 block val 66 | CHO KCNQ1 ctr inactive | KCNQ2 spec 62% | KCNQ1 KCNE1 spec inactive
COC(=O)c1sccc1NC(=O)c1ccccc1C(=O)O	none (no result: Cl transport mod)
COc1cccc(-c2ccc(SCC(=O)N3CCc4ccccc43)nn2)c1	none (no result: KCNK3 inh)
CCOC(=O)C1(CC)NC(c2ccc(OC)c(OC)c2)C2C(=O)N(c3cccc(C(C)=O)c3)C(=O)C21 (stereo not drawn)	none (no result: Cl transport mod)
COc1ccccc1C(c1nnnn1Cc1ccccc1)N1CCN(c2nc3ccccc3s2)CC1 (stereo not drawn)	none
OC(CNCc1ccc(F)cc1)(c1ccccc1)c1ccc(F)cc1 (stereo not drawn)	none (no result: Cl transport mod)
Cn1ncc2c(N3CCN(c4ccc(Cl)c(Cl)c4)CC3)ncnc21	KCNQ1 inh 10 | KCNQ1 block val 103 | CHO KCNQ1 ctr inactive | KCNQ1 ephys val inactive | KCNQ2 spec inactive | KCNQ1 KCNE1 spec 61%
CC(C)(C)c1nc(N2CCN(C(=O)c3ccco3)CC2)c2nnn(Cc3ccccc3)c2n1	KCNQ1 inh 7 | KCNQ1 block val 118 | CHO KCNQ1 ctr inactive | KCNQ1 ephys val inactive | KCNQ2 spec 105% | KCNQ1 KCNE1 spec 132%
Cc1ccc(NC(=O)C(C)OC(=O)COc2cccc(C(F)(F)F)c2)cc1 (stereo not drawn)	none (no result: Cl transport mod, KCNQ1 inh, hERG rescue, KCNQ1 act, KCNK9 block)
Cc1[nH]n(-c2ncc(-c3ccccc3)s2)c(=O)c1C(c1ccc(Cl)cc1)C(C#N)C#N (stereo not drawn)	KCNQ1 inh 7 | KCNQ1 block val 45 | CHO KCNQ1 ctr inactive | KCNQ2 spec inactive | KCNQ1 KCNE1 spec 69%
Cc1ccc(-c2nc(CN3CCN(C(=O)C4CCCO4)CC3)cs2)cc1 (stereo not drawn)	none (no result: Cl transport mod)
Cc1cc(OCC(=O)Nc2ccncc2)cc(C)c1Br	KCNQ1 inh 8 | KCNQ1 block val 131 | CHO KCNQ1 ctr inactive | KCNQ1 ephys val inactive | KCNQ2 spec 96% | KCNQ1 KCNE1 spec inactive
